Data from ChEMBL document CHEMBL3784974, “Design and Structural Characterization of Potent and Selective Inhibitors of Phosphatidylinositol 4 Kinase IIIβ” (J Med Chem, 2016).

What was measured:
[1] = Inhibition of GST-tagged recombinant human full length PI4K3beta expressed in insect cells preincubated for 15 mins followed by addition of cold ATP/gamma32P-ATP measured after 30 mins in presence of MgCl2
In short: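 Membrane-capture radiometric assay. Purchased enzyme, final 2.5 nM. Enzyme preincubated 15 min with inhibitor (diluted in 10% DMSO), then 30 min reaction. Final: 20 mM Bis-Tris propane pH 7.5, 10 mM MgCl2, 0.075 mM Triton X-100, 0.5 mM EGTA, 1 mM DTT, 100 µM PI in PI:DOPS:DOPC, 500 ng/µL BSA, 2% DMSO, 10 µM ATP, 1 uCi γ32P-ATP. Product spotted on nitrocellulose, washed in 1M NaCl/1% phosphoric acid, phosphorimaged.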

[2] = Cytotoxicity against human Huh7.5 cells after 3 days by presto blue assay; assay type: cell-based, Huh-7
In short: (§1)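 Huh7.5 cells stably infected with J6/JFH1-GLuc, kept in DMEM/10% FBS, glutamine, NEAA, pen/strep at 37 °C, 5% CO2. 10,000 cells/well; serially diluted compound added 1 h after plating; 3-day incubation. Replication read as Gaussia luciferase activity in supernatant; viability by Presto Blue.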

[3] = target: T1, Phosphatidylinositol 4,5-bisphosphate 3-kinase catalytic subunit delta isoform (Homo sapiens, UniProt O00329); assay: Inhibition of histidine-tagged recombinant human full length PI3Kdelta expressed in baculovirus preincubated for 15 mins followed by addition of cold ATP/gamma32P-ATP measured after 20 mins in presence of MgCl2
T1 sequence (O00329 whole entry): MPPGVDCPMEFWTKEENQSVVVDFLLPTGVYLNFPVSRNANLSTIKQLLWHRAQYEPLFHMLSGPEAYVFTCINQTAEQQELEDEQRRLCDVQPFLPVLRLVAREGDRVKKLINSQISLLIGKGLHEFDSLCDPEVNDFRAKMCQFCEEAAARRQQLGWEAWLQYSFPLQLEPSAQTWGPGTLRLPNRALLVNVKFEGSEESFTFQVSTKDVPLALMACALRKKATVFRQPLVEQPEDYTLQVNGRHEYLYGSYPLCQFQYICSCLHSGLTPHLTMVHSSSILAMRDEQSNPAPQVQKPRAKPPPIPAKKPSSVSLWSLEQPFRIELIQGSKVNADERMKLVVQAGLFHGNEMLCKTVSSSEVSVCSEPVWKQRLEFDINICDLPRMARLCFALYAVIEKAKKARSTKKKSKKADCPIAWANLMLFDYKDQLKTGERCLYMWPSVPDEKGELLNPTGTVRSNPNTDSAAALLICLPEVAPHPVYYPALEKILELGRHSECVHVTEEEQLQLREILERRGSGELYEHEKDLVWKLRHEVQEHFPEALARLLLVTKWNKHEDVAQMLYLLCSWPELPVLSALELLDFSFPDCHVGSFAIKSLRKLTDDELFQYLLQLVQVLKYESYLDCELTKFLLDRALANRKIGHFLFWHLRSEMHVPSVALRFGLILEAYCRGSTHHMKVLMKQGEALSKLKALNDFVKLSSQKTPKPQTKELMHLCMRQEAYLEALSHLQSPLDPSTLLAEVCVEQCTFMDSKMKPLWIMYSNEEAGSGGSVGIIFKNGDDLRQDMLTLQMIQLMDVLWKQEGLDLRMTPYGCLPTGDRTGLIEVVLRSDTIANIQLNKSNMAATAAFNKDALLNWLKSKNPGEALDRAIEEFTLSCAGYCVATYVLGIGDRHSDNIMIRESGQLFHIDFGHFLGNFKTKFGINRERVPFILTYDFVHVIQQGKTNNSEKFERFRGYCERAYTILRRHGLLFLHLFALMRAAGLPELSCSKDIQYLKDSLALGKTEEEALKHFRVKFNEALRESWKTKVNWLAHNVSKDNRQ
In short: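 Final: 50 mM HEPES pH 7.5, 100 mM NaCl, 0.03% CHAPS, 10 mM MgCl2, 1 mM EGTA, 2 mM DTT, 80 µM PIP2 (PIP2:DOPS:DOPC), 500 ng/µL BSA, 2% DMSO, 10 µM ATP, 2.5 uCi γ32P-ATP. Nitrocellulose capture, phosphorimaging.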

[4] = tested on: Hepatitis C virus; assay: Antiviral activity against HCV genotype 2a J6/JFH1 infected in human Huh7.5 cells after 3 days by gaussia luciferase assay; assay type: functional, organism-based, Hepacivirus hominis; details: subtype 2a J6/JFH1, Huh-7, 72 h; in short: as §1
[5] = target: T2, Phosphatidylinositol 4,5-bisphosphate 3-kinase catalytic subunit gamma isoform (Homo sapiens, UniProt P48736); assay: Inhibition of histidine-tagged recombinant human full length PI3Kgamma expressed in insect cells preincubated for 15 mins followed by addition of cold ATP/gamma32P-ATP measured after 15 mins in presence of MgCl2
Target sequence in this assay (P48736 whole entry, canonical isoform): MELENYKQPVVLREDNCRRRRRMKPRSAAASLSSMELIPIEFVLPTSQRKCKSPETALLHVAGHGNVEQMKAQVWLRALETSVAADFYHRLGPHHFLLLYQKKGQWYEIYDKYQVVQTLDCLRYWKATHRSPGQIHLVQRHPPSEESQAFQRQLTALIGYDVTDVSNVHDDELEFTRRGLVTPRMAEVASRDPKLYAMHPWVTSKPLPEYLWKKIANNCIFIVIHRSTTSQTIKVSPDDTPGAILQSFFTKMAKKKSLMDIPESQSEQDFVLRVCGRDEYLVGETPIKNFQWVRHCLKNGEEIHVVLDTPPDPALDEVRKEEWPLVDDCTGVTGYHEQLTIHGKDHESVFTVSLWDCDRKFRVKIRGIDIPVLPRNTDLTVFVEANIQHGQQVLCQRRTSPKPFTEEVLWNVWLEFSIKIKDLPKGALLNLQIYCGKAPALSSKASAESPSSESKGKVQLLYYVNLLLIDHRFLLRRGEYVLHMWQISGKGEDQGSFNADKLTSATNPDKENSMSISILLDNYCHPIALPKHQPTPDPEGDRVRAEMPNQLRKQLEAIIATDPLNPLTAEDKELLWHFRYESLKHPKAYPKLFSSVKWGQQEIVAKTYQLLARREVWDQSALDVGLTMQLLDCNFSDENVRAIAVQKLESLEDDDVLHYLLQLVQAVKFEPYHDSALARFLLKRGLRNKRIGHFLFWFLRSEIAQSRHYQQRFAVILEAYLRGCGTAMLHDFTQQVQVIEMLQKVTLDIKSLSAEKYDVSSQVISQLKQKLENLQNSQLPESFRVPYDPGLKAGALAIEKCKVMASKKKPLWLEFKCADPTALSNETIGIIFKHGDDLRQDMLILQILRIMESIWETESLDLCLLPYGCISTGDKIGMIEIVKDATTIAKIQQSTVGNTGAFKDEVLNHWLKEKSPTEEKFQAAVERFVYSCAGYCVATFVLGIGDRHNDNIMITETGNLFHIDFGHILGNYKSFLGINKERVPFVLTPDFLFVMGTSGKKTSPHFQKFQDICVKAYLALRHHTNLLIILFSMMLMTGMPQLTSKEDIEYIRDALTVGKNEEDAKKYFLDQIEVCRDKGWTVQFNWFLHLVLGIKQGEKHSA

[6] = target: T3, Phosphatidylinositol 3-kinase catalytic subunit type 3 (Homo sapiens, UniProt Q8NEB9); assay: Inhibition of GST-tagged recombinant human full length VPS34 expressed in baculovirus preincubated for 15 mins followed by addition of cold ATP/gamma32P-ATP measured after 1 hr in presence of MnCl2
T3 sequence (Q8NEB9 whole entry): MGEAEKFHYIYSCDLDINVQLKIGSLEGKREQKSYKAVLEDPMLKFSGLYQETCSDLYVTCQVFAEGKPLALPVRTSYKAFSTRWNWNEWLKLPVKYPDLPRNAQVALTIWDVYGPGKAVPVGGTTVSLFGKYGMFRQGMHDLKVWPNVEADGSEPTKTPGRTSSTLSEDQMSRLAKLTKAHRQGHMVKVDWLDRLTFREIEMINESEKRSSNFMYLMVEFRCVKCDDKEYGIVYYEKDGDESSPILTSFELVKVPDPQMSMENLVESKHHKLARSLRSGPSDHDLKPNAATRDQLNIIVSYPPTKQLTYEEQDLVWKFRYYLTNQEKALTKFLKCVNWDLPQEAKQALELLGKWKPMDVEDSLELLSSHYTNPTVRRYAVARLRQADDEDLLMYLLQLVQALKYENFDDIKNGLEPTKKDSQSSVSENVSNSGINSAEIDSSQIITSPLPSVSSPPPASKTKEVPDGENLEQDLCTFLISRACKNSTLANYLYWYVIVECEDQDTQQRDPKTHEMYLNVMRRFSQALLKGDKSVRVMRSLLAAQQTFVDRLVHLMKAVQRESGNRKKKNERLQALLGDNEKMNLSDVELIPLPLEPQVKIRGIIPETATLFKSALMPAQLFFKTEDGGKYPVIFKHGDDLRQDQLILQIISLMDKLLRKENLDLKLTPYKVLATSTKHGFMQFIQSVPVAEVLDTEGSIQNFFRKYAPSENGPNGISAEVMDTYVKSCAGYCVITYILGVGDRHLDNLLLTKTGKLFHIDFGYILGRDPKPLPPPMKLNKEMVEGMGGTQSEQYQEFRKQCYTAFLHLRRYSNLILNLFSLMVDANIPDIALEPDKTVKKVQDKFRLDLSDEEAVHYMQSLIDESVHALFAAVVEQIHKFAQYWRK
In short: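 Radiometric membrane-capture assay, 10 nM purchased vps34, 15 min preincubation with inhibitor, then 1 h reaction. Final: 50 mM HEPES pH 7.5, 0.1% CHAPS, 2mM MnCl2, 1 mM EGTA, 2 mM DTT, 100 µM PI in PI:DOPS:DOPC, 500 ng/µL BSA, 2% DMSO, 10 µM ATP, 2.5 uCi γ32P-ATP; spots washed, phosphorimaged.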

[7] = target: T2, Phosphatidylinositol 4,5-bisphosphate 3-kinase catalytic subunit gamma isoform; assay: Inhibition of histidine-tagged recombinant human full length PI3Kgamma expressed in insect cells at 50 uM preincubated for 15 mins followed by addition of cold ATP/gamma32P-ATP measured after 15 mins in presence of MgCl2
Target sequence in this assay (P48736 whole entry, looked up, canonical isoform): as the sequence (P48736 whole entry, canonical isoform) above

[8] = target: T4, Phosphatidylinositol 4,5-bisphosphate 3-kinase catalytic subunit delta isoform (Homo sapiens) (UniProt O00329); assay: Inhibition of histidine-tagged recombinant human full length PI3Kdelta expressed in baculovirus at 50 uM preincubated for 15 mins followed by addition of cold ATP/gamma32P-ATP measured after 20 mins in presence of MgCl2
T4 sequence (whole entry): T1 sequence (O00329 whole entry)

[9] = target: T3, Phosphatidylinositol 3-kinase catalytic subunit type 3; assay: Inhibition of GST-tagged recombinant human full length VPS34 expressed in baculovirus at 50 uM preincubated for 15 mins followed by addition of cold ATP/gamma32P-ATP measured after 1 hr in presence of MnCl2

Compound	IC50 [1] [nM]	CC50 at 72 h [2] [nM]	IC50 [3] [nM]	IC50 [4] [nM]	IC50 [5] [nM]	IC50 [6] [nM]	inhibition [7] [%]	inhibition [8] [%]	inhibition [9] [%]
COc1ccc(-c2sc(NC(C)=O)nc2C)cc1S(=O)(=O)NCCO	4.4	42000	223	29000	181	> 50000			
CC(=O)Nc1nc(C)c(-c2ccc(Cl)c(S(=O)(=O)Nc3ccc(F)cc3)c2)s1	23	13000	29	5900	31	245			
CC(=O)/N=c1/[nH]c(C)c(-c2ccc(Cl)c(S(=O)(=O)NCCO)c2)s1	17	10000		4800		307			
CC(=O)Nc1nc(C)c(-c2ccc(Br)c(S(=O)(=O)NCCO)c2)s1	5.3	5500	33	3000	21	146			
CC(=O)Nc1nc(C)c(-c2ccc(Cl)c(S(=O)(=O)Nc3ccc(O)cc3)c2)s1	4.2	7000	4.9	570	5	32			
COc1ccc(-c2sc(NC(=O)C(C)(C)C)nc2C)cc1S(=O)(=O)NCCO	36	> 40000		17000	> 50000	> 50000	< 20	< 50	< 20
Cc1nc(NC(=O)C2CCCC2)sc1-c1ccc(Cl)c(S(=O)(=O)NCCO)c1	16	20000	340	4400	1500	> 50000			
Cc1nc(NC(=O)C(C)(C)C)sc1-c1ccc(Cl)c(S(=O)(=O)NCCO)c1	5.5	33000	1570	6800	3700	> 50000			
